System: MS2 coat protein
Test: apparent Kd, MS2 coat protein; higher = weaker binding; RNA-MaP array; FMN 200 µM where present
Summary of the method: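 Designs were transcribed by stalled E. coli RNA polymerase on Illumina sequencing-chip clusters. They were titrated with SNAP-549-labelled MS2 coat protein from 0.7 or 1.5 nM, doubling to 3 µM, in 100 mM Tris-HCl pH 7.5, 80 mM KCl, 4 mM MgCl2, BSA, DTT, yeast tRNA and Tween-20, without and then with constant ligand. The apparent Kd is the median of filtered per-cluster fits after normalisation of green signal to red-channel RNA signal and control-cluster median Fmax.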

[1] = designed as: OFF switch for flavin mononucleotide, no ligand
[2] = ligand present: flavin mononucleotide, designed as: OFF switch for flavin mononucleotide
[3] = designed as: ON switch for flavin mononucleotide, no ligand
[4] = ligand present: flavin mononucleotide, designed as: ON switch for flavin mononucleotide

| Sequence | apparent Kd [1] | apparent Kd [2] | apparent Kd [3] | apparent Kd [4] |
| --- | --- | --- | --- | --- |
| UCUCGAUGUGUAGGAUAUCUGAUUACUAUGACAAGAGAAGGGCACAUGAGGAUCACCCAUGUGGAGGACCACUGGUUCAGAUUA | 0.0312 µM | 0.0493 µM |  |  |
| UCUCGGAGCAGAGGAUAUUACAUGAGGAUCACCCAUGUAUGAACCAAUAGCUGGAAACAGCAAUGUAAGAAGGCUGCUCCGACA | 0.0124 µM | 0.169 µM |  |  |
| UCUGCAUAGUCAGGAUAUGCAAAGUAAGCUAUGGAAACAUAGCUUACAACAUGAGGAUCACCCAUGUAGAAGGGACUGUGCAGA | 0.0141 µM | 0.013 µM |  |  |
| UCUGCCGCCGUGAGGAUAUGCCCGCGAAAACGCGGGCAGAAGGCACAUGAGGAUCACCCAUGUCCCGCGGUUUU | 0.0161 µM | 0.0367 µM |  |  |
| UCUGGAGCAGGAUAUGCAUUCGUGCUUCGGCACGUAAGGUCACAUGAGGAUCACCCAUGUAGAAGGGCUCCAGA | 0.0192 µM | 0.034 µM |  |  |
| UCUGUCGUUGUGAGGAUAUGCCCAAAUAAAAGCGGGCAGAAGGCACAUGAGGAUCACCCAUGUCCUGCGGUUUU | 0.0214 µM | 0.237 µM |  |  |
| UCUUAUUGCAAGGAUAUGCAAAUUAUUAUUAAAGCAGAAGGUGCAACAUGAGGAUCACCCAUGUUUCCGGGAAA | 0.0252 µM | 0.104 µM |  |  |
| UCUUAUUGCAAGGAUAUGCAAAUUAUUAUUAAUGCAGAAGGUGCUACAUGAGGAUCACCCAUGUUUCCGGGUUU | 0.045 µM | 0.161 µM |  |  |
| UCUUGACAUGAGGAUCACCCAUGUCAGGAUAUAGUAGGACAAAUAAAUAAAAGUUCUACUAGAAGGGAUAUGGG | 0.0249 µM | 0.0468 µM |  |  |
| UCUUUAUAGAUCCAUUUUAACUACAUGAGGAUCACCCAUGUGCAGGAUAUCGAUUGUUUUACUUUCGAGAAGGGCAAAUUCAGC | 0.0576 µM | 0.131 µM |  |  |
| UCUUUGUGAGGAUAUCAGUAGUAAAUAAAUAAAAUUACUACUGAGAAGGCACAUGAGGAUCACCCAUGUUCCUU | 0.0121 µM | 0.0244 µM |  |  |
| UGAAACUACGAGAAGGACAUGUGGUCCUUCAGUUACAUGAGGAUCACCCAUGUAGGAUAUCGUAGUUUCAGGAUCGUGAGAUCA | 0.0347 µM | 0.0146 µM |  |  |
| UGAAAUCAUGUAGGAUAUGCAUGGCGAAGCUACGCAGAAGGACAUGAGGAUCACCCAUGUUAUAGCUACCCAGUUAGGUGGCAA | 0.145 µM | 0.157 µM |  |  |
| UGAAAUCAUGUAGGAUAUGCAUGGCGAAGCUACGCAGAAGGACAUGAGGAUCACCCAUGUUCUAGCGUCUGAGUACAGAUGCAA | 0.0196 µM | 0.0649 µM |  |  |
| UGAACAAUGUAGAAGGCCCAUAUUUAUAUAUAGGGAGGAUAUACAUGAGGAUCACCCAUGUAAAGAGCAAGAGGAUUUGACAGA | 0.0104 µM | 0.0222 µM |  |  |
| UGAACUCAUGUAGGAUAUGCAUGGCGAAGCUACGCAGAAGGACAUGAGGAUCACCCAUGUUCUAGCGUCUGAGUACAGAUGCAA | 0.148 µM | 0.118 µM |  |  |
| UGACACAUGAGGGUCUCCCAUGACAUGAGGAUCACCCAUGUGCAGGAUAUACGUGUGAUGGUAUAGUAGAAGGGCACUCUAUGU | 0.0464 µM | 0.0658 µM |  |  |
| UGACUAGUAAUGUAUCGAAAGAUCACAUGAGGAUCACCCAUGUAGGAUAUGAGCAGAAAAUCUGCUCAGAAGGACAUGCUAGUC | 0.0059 µM | 0.00736 µM |  |  |
| UGAGACCUCACAGGAUAUGCUGGACUUUGUCCAGCAGAAGGGUGAAAACAUGAGGAUCACCCAUGUAUGGUCUCCAAAUUUAAG |  |  | 0.191 µM | 0.0127 µM |
| UGAGCAAGAGGAUAUACAAGGCGACCGUGAGGUCGAGGGUUACAUGAGGAUCACCCAUGUAGAAGGCUUGUUCU | 0.0371 µM | 0.323 µM |  |  |
| UGAGCAAGAGGAUAUACAAGGCGACCGUGAGGUCGAGGUUUACAUGAGGAUCACCCAUGUAGAAGGCUUGUUCU | 0.0172 µM | 0.0389 µM |  |  |
| UGAGCGCACGAGAAGGGCGGGUUCACGGGCUCCUGACGAGACAUGAGGAUCACCCAUGUAACCACGCAGGAUAUCGACCGGAUC | 0.0209 µM | 0.141 µM |  |  |
| UGAUACCAAGGAUAUACAUGAGGAUCACCCAUGUCGGACCGAUGUGUCUCCUCCUGCUGUAGAAGGUGGAAAAU | 0.0399 µM | 0.0556 µM |  |  |
| UGAUAGGACAGAGGAUAUACCGAUAGGAUCUACUAUCGAACAAUUCUCACAUGAGGAUCACCCAUGUAGAAGGCUGUCCUAUCU | 0.0158 µM | 0.0302 µM |  |  |
| UGAUAGGACAGAGGAUAUACGUAUAAUUCCUUCAACAUGAGGAUCACCCAUGUAGAAGGCUGUCCUAUCUAAGUCGGAAACGAC | 0.00481 µM | 0.00533 µM |  |  |
| UGAUAGGACAGAGGAUAUACGUGCUAGAGAUACUAGCAAAGUUUCCUGACAUGAGGAUCACCCAUGUAGAAGGCUGUCCUAUCU | 0.00656 µM | 0.0209 µM |  |  |
| UGAUAGGACAGAGGAUAUGCCGAUAGGAUUUACUAUCGAAGAAUCCUCACAUGAGGAUCACCCAUGUAGAAGGCUGUCCUAUCU | 0.00736 µM | 0.0359 µM |  |  |
| UGAUCCGCAUCGGCGCACAAGACAUGAGGAUCACCCAUGUACAGAAGGCGAAAAGCGAAGGCGGUCGAGGAUAUGUACCUACGG | 0.00692 µM | 0.0157 µM |  |  |

| Sequence | apparent Kd [1] | apparent Kd [2] | apparent Kd [3] | apparent Kd [4] |
| --- | --- | --- | --- | --- |
| UGAUCUAUGUAGAAGGCCCAUAUCUAUAUUUAGGGAGGAUAUACAUGAGGAUCACCCAUGUAUAGAGCGGGUGGACCCGUCACC | 0.0267 µM | 0.0621 µM |  |  |
| UGAUCUUUUGUUAGGAUAUGCUGGCUGAAAAGUCAGCAGAAGGGACAUGAGGAUCACCCAUGUUCUCUCUUUUU | 0.00966 µM | 0.0136 µM |  |  |
| UGAUGUCGCGAGGAUAUCCAAGAGGACUUUCUGGGAGAAGGUGCGACAUGAGGAUCACCCAUGUCAUAAGGAGU | 0.109 µM | 0.287 µM |  |  |
| UGAUUCGAGGCUAAGCCUCCAUCACAGGAUAUGCACGAGACAUGAGGAUCACCCAUGUGGCGAAGGCAGAAGGGUGAUACGUCU |  |  | 0.197 µM | 0.0246 µM |
| UGAUUGCGUGUUAGGAUAUGGUUUGGUGUUUCGGGCUAGAAGGGACAUGAGGAUCACCCAUGUAACUGGCGGGU | 0.0549 µM | 0.0677 µM |  |  |
| UGCAUGUAAGGAUAUGCAUCCGCCAACGAACCGGCGGCACAGCAGAAGGUACAUGAGGAUCACCCAUGUGUCCC | 0.0348 µM | 0.195 µM |  |  |
| UGCAUGUAAGGAUAUGCAUCCGCCGGCGAACCGGCGCCACAGCAGAAGGUACAUGAGGAUCACCCAUGUGUCCC | 0.0188 µM | 0.0516 µM |  |  |
| UGCCGAUGAGGAUAUACAUUGAAUUUGAUUCAUGUAAAACUACAUGAGGAUCACCCAUGUAGAAGGCAUUGGCU | 0.0169 µM | 0.0304 µM |  |  |
| UGCGAGCAGAUCGUCCGCUCACAUGAGGAUCACCCAUGUAGGAGAAGGCGCCAUGAAGGCAGCGGCGAGGAUAUCCUCGUGGGC | 0.078 µM | 0.0776 µM |  |  |
| UGCGUCUAGACAGGAUAUCAAGGACGCCUACAUGAGGAUCACCCAUGUCGGCGGAGCAGCUCCGUUGAGAAGGGUCAUCGCAAC |  |  | 0.0665 µM | 0.0242 µM |
| UGCUGUGUCAGAGGAUAUACAUCAAUAAUCCAUUGCAAAUAGCGAUGGACAUGAGGAUCACCCAUGUAGAAGGCUGUCACAGCA | 0.111 µM | 0.384 µM |  |  |
| UGGAAACAUGAGGAUCACCCAUGUAAAAGGUGGUCAGGAUAUGCGAAAAGAAAAAGAAAAGUAGAAGGGACAAGAA |  |  | 0.459 µM | 1.2 µM |
| UGGAUGUAGGAGAAGGAGGACUUCAUGAGGAUCACCCAUGUGUUAGUACUUAGGAUAUUUGACAACAUGAGGAUCACCCAUGUC |  |  | 0.138 µM | 0.113 µM |
| UGGCCGAAGUUAGGAUAUUGGUUAGGGACGGACUAAGAAGGAGCACAUACAUGAGGAUCACCCAUGUUAGAAGAAGAUCCUCCA | 0.0293 µM | 0.0267 µM |  |  |
| UGGCGGAGCAGAGGAUAUUACAUGAGGAUCACCCAUGUAUGAACCAAUAGCUGGAAACAGCAAUGUAAGAAGGCUGCUCCGACA | 0.0121 µM | 0.176 µM |  |  |
| UGGCUGAGUCGAGGAUAUGAUCUUCAUAUAUAUACAUGAGGAUCACCCAUGUAUAAUUACAUGGAUCAGAAGGCGACUCAGCCU |  |  | 0.0294 µM | 0.00947 µM |
| UGGGAUGGCUAGAAGGCUCCGUAUACUAAAGGGAGAGGAUAUGGCACAUGAGGAUCACCCAUGUGUACCUGUAGGUGAUCCACA | 0.276 µM | 0.07 µM |  |  |
| UGGGUAAAUGUAGGAUAUUUAUAUUAAUAGUAUGGAGAAGGACAUGAGGAUCACCCAUGUACAGGGAAUUACCCAUUUCCUCUC | 1.01 µM | 1.1 µM |  |  |
| UGGGUCACAGGAUAUACAUGAGGAUCACCCAUGUCGUAUUUCGUGGCGGAGAGCUCGAGUAGAAGGGUGCAUCC | 0.119 µM | 0.0874 µM |  |  |
| UGGGUGGUAUGAGGAUAUGCGCGCGAAACGCGCGCAGAAGGCAUGUCAAUAGACAUGAGGAUCACCCAUGUACUAUCCAUCCAA |  |  | 0.0913 µM | 0.00919 µM |
| UGGGUUUGUAGUUACAUCCCUACACAGGAUAUGGGUAGUUACAUGAGGAUCACCCAUGUUCGAACUCAGAAGGGUGGAUCGUUG |  |  | 0.0853 µM | 0.0113 µM |
| UGGUAACAUGAGGAUCACCCAUGUCAGGAUAUCAGUAAGAAGAGAUUAGAGUAGAAUAUGAGAAGGGACUAUAG | 0.0367 µM | 0.0304 µM |  |  |
| UGGUACAUCGGAGGAUAUCAUGUAUAGACAUGAGGAUCACCCAUGUCGUACGAGAGUACGGAGAUUGAGAAGGCCGAUGUACCU |  |  | 0.021 µM | 0.0166 µM |
| UGGUACAUCGGAGGAUAUCAUGUGAUAACAUGAGGAUCACCCAUGUCGAUGGAGACAUCGGAGAUUGAGAAGGCCGAUGUACCU |  |  | 0.801 µM | 0.0842 µM |
| UGGUACAUGAGGAUCACCCAUGUAAGAGCCCUCAUGCGAUGUAGAAGGUUAAUGCGUGUAGUGCUAAAGGAUAUACAUGAGUUU | 0.0823 µM | 0.0712 µM |  |  |
| UGGUACAUGGGAGGAUAUCCUCAAACAUGAGGAUCACCCAUGUAAAAUUAUAAGCCGAAAGGCAUGGAGAAGGCCCAUGUACCU |  |  | 0.119 µM | 0.017 µM |
| UGGUACAUGGGAGGAUAUGGGUAGAUAACAUGAGGAUCACCCAUGUUAAGAAAUGCCGAAAGGCACUAGAAGGCCCAUGUACCU |  |  | 0.637 µM | 0.0467 µM |

Reference: the EternaBench riboswitch data
